Source: PubChem
CHOP UPR activ = activators of apoptotic CHOP UPR arm, primary screen, cell-based, CHO-CHOP luciferase reporter, luminescence, uHTS | activation, % at 10 µM | UPR activation; percent of tunicamycin response over DMSO baseline | 330,000 tested, 0.34% active | AID 449763, 2010;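 active means at 10 µM dose, activation of 40% or more, normalized to positive control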;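 further: 100% = tunicamycin at 10 µg/mL and 0% = DMSO alone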
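Assay system: CHO cells with stable CHOP pathway luciferase reporter; Buffer or medium: F12 plus 10% serum; Times: 16-18 h cell attachment, then 6 h compound exposure, 37 °C; Signal: luciferase luminescence; Read-out basis: percent activation relative to tunicamycin control; Control set: tunicamycin high control, DMSO low control.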
TLR4 MyD88 comp = inhibitors of TLR4-MyD88 association in cells, primary screen, cell-based, HeLa CL3-4, BLA complementation, FRET ratio | inhibition, % at 8.4 µM | AID 861, 2007 | HeLa CL3-4 TLR4/MyD88 BLA complementation | Toll-like receptor 4 (Homo sapiens) + Myeloid differentiation primary response protein … | 200,000 tested, 0.18% active; in the data active means inhibition above about 25%;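 further: 0% = vehicle and 100% = reference inhibitor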
UPR XBP1 act = activators of adaptive XBP1 UPR arm, primary screen, cell-based, CHO-XBP1 luciferase reporter, luminescence, uHTS; IRE1-XBP1 UPR activation; percent of tunicamycin response, DMSO as zero; activation, % at 20 µM; 330,000 tested, 0.33% active;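 active means versus positive control, 20 µM dose yields 30% or more activation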;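 further: 100% = tunicamycin at 10 µg/mL and 0% = DMSO only wells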
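Material: CHO-XBP1 cells stably carrying IRE1-XBP1-driven luciferase reporter | Medium: F12 with 10% serum | Compound dosing: 20 µM single concentration, DMSO 1% | Incubation: Overnight seeding at 37 °C, 6 h compound treatment at 37 °C | Detection: Steady-Glo luminescence read | Read-out basis: % activation of reporter signal versus tunicamycin and DMSO controls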
CHOP inh = inhibitors of CHOP promoter induction, primary screen, cell-based, unfolded protein response, luciferase reporter; CHO-K1 CHOP-promoter luciferase, tunicamycin-induced, 15-18 h; inhibition, % at 10 µM; 220,000 tested, 3.8% active;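 active means compounds that reduced the stress-induced luciferase reporter signal by more than about 70% of percent inhibition, limit read from the data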;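 further: 0% = tunicamycin plus vehicle and 100% = wells without tunicamycin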
NOD2-RIPK2 inh = NOD2-RIPK2 binding disruptors in cells, primary screen, fluorescence, CHO cells, BLA complementation; 360,000 tested, 0.38% active; CCF4 ratio; Receptor-interacting serine/threonine-protein kinase 2 (Homo sapiens), O43353; AID 624267, 2012; inhibition, % at 4.98 µM; in the data active means inhibition above about 21%;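 further: 0% = vehicle only and 100% = reference blocker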
TLR9-MyD88 inh = inhibitors of TLR9-MyD88 association in cells, primary screen, cell-based, CHO, BLA complementation, fluorescence. CCF4 FRET ratio. inhibition, % at 4.98 µM. 340,000 tested, 0.21% active. AID 504734, 2011;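 active means inhibition above the mean over all tested compounds plus 3 SD, cut at about 21% in these data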;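 further: 0% = DMSO only wells and 100% = clavulanate BLA inhibitor control wells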
CHOP confirm = retest of CHOP induction inhibitors, confirmation, cell-based. shares compounds with CHOP inh. CHO-CHOP promoter luciferase reporter, tunicamycin-induced, luminescence. inhibition, % at 10 µM. 2,100 tested, 45% active. AID 504437, 2011;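 active means mean of three repeat readings of reporter signal inhibition above a set limit, cut at about 70% in these data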;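 further: 0% = tunicamycin plus vehicle and 100% = wells lacking tunicamycin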
Starred values were filed as active, the others as inactive; nt = not tested or not shown. Many of the other results were omitted from the sample, so hits are more common in it than they were.

SMILES | CHOP UPR activ | TLR4 MyD88 comp | UPR XBP1 act | CHOP inh | NOD2-RIPK2 inh | TLR9-MyD88 inh | CHOP confirm
CCN(CC)S(=O)(=O)c1ccc(N2CCCCC2)c(NC(=O)/C(C#N)=C/c2ccc(OC)cc2)c1 | 1 | 3 | -1 | 13 | -8 | -6 | nt
Cc1cccc(NC(=O)COC(=O)c2nn(-c3ccccc3C(F)(F)F)cc2O)c1C | nt | nt | nt | nt | -1 | 4 | nt
Cc1ccc(-n2c(O)c(C=Nc3ccc4c(c3)OCO4)c3ccccc3c2=O)cc1C | 0 | -4 | 1 | 16 | 4 | -12 | nt
CCC(C)[C@@H](NC(=O)OC(C)(C)C)c1nnc(S(=O)(=O)Cc2cccc(C)c2)o1 (some centres not stated) | nt | 13 | nt | 106* | 24* | 8 | 107*
CCCC(=O)Nc1c2c(nc3ccccc13)N(c1ccccc1)CC2 | -1 | 10 | -1 | 57 | 3 | -8 | nt
OC(c1cccc(Cl)c1)c1ncc(-c2ccc(Oc3ccccc3)cc2)[nH]1 (configuration not stated) | nt | nt | nt | nt | 5 | nt | nt
CCOC(=O)c1c(C)[nH]c(O)c1C=Nc1ccc(Cl)cc1 | 3 | 7 | 0 | 103* | -1 | -7 | 110*
CCOc1ccc(CCNc2ccc3nnc(-c4ccccc4)n3n2)cc1OCC | 1 | 4 | -4 | 97* | 0 | 1 | 64
CC1=CN2C(=N)/C(=C/c3ccc([N+](=O)[O-])o3)C(=O)N=C2S1 | nt | 6 | nt | 107* | 3 | -1 | 29
CC(C)(C)c1ccc(CC(=O)N2CCC2(C)C(=O)NCc2cccs2)cc1 (configuration not stated) | nt | nt | nt | nt | -2 | nt | nt
O=C(CC(NC(=O)c1ccccc1)c1ccccc1)Nc1cccc2ccccc12 (configuration not stated) | -1 | -11 | -1 | 104* | -6 | 2 | 1
CCc1nnc(NC(=O)c2ccc(S(=O)(=O)N3CCN(Cc4ccccc4)CC3)cc2)s1 | -1 | -4 | -3 | 97* | 0 | -5 | 1
COc1ccc(-c2cc(=O)[nH]c(N3CCN(Cc4ccccc4)CC3)n2)cc1 | 3 | nt | 0 | nt | 3 | -4 | nt
Cc1c(C(=O)OCC(=O)N2CC(=O)Nc3ccccc32)oc2ccc(Br)cc12 | 0 | 1 | 12 | 104* | -10 | 5 | 1
CCn1nc(C)cc1-c1nnc(SCC(=O)Nc2ccccc2)n1CCCOC | 2 | nt | 4 | 4 | 3 | 10 | nt
CCOC(=O)c1ccc(Nc2ccc(-c3ccc(OC)c(OC)c3)nn2)cc1 | 3 | 9 | 7 | 102* | 5 | 3 | 13
COc1ccccc1Cc1nc(-c2ccc(Br)o2)no1 | 5 | -9 | 1 | 35 | 1 | -8 | nt
Cc1cc(O)c(NC(=S)NC(=O)c2ccc(-c3ccc(Cl)cc3)o2)cc1C | 2 | 4 | -3 | 105* | -5 | -2 | 113*
COc1ccc([C@H]2C[C@@H](n3cc(C4CC4)nn3)[C@H](O)CN2CC2CCCCC2)cc1 | nt | nt | nt | nt | -11 | -12 | nt
COc1ccc(C(C(=O)NC2CCCCC2)N(C(=O)CCl)c2ccc(Cl)cc2)cc1 (configuration not stated) | 1 | -8 | -4 | 107* | -2 | 7 | 27
COc1cccc(COC(=O)Nc2ccccc2)c1OC | nt | nt | nt | nt | -3 | nt | nt
CCOc1ccc(N(CC(=O)Nc2cccc(Cl)c2)S(=O)(=O)c2c(C)noc2C)cc1 | 0 | -1 | -6 | 107* | -14 | 4 | 81*
Cc1ccc(S(=O)(=O)NC(=O)C2(C)CCN2C(=O)C2CCCCC2)cc1 (configuration not stated) | nt | nt | nt | nt | -7 | nt | nt
CCCn1c(SCC(=O)c2ccc3c(c2)NC(=O)CO3)nc2ccccc21 | 2 | -12 | 0 | 103* | -8 | 10 | 5
Cc1cc(/C=N/n2cnnc2)c(C)n1-c1ccc(OCc2ccc(Cl)cc2)cc1 | 17 | 0 | 3 | 99* | -4 | -2 | 91*
SMILES | CHOP UPR activ | TLR4 MyD88 comp | UPR XBP1 act | CHOP inh | NOD2-RIPK2 inh | TLR9-MyD88 inh | CHOP confirm
CCCCCCc1cc2cc(S(=O)(=O)c3ccc(F)cc3)c(=O)oc2cc1O | -2 | -3 | -4 | 94* | -127 | -11 | nt
COc1cc(C2CC(=O)c3c(ccc4ccccc34)N2)ccc1O (configuration not stated) | -2 | -1 | 0 | 21 | -11 | -9 | nt
CC(C)(C)c1ccc(S(=O)(=O)NC(=O)C2(C)CCN2C(=O)Cc2cccc3ccccc23)cc1 (configuration not stated) | nt | nt | nt | nt | -5 | nt | nt
S=C(NCCc1ccc(Cl)cc1)Nc1ccc(Cl)cc1Cl | 0 | 4 | -2 | 105* | -5 | -3 | 95*
CCCCNc1ccc(C(CC(N)=O)NC(=O)Cc2cccc3ccccc23)cc1[N+](=O)[O-] (configuration not stated) | 0 | nt | -2 | 104* | -6 | -2 | 26
COc1ccc(C2CCc3cc4c(cc3C2=NO)OCO4)cc1OC (configuration not stated) | nt | nt | nt | nt | -2 | -2 | nt
CCc1c(O)nc(SCC(=O)Nc2ccc(Cl)cc2)n(-c2ccccc2)c1=O | nt | nt | nt | nt | -8 | -11 | nt
CC(C)CCn1c(SCc2ccc(Cl)cc2)nc2c1c(=O)[nH]c(=O)n2C | 1 | -3 | 18 | 97* | -11 | 4 | 93*
COC(=O)c1cc(C(=O)OC)n(Cc2ccc(F)cc2)c1C | 0 | 2 | -2 | -18 | 3 | 0 | nt
O=C(N/N=C/c1ccncc1)c1cc2c(ccc3ccccc32)o1 | -1 | 3 | -3 | 109* | -6 | 7 | -56
CCCCn1nnnc1C(c1cc2ccccc2o1)N(CCC#N)Cc1ccccc1 (configuration not stated) | nt | nt | nt | nt | -13 | nt | nt
COC(=O)c1ccccc1NC(=O)c1nc(S(=O)(=O)Cc2ccccc2)ncc1Cl | -11 | nt | -10 | nt | 2 | 8 | nt
Cc1cccc(CNc2ccc(C(CC(N)=O)NC(=O)Cc3cccc4ccccc34)cc2[N+](=O)[O-])c1 (configuration not stated) | 1 | nt | -1 | 105* | 7 | 5 | 17
O=C(C[n+]1ccccc1)Nc1nc2ccccc2s1 | 1 | 1 | 2 | -24 | -7 | -3 | nt
FC(F)(F)c1cc(-c2cccs2)nc(-n2cc(Br)cn2)n1 | -1 | -11 | 1 | 97* | 0 | -9 | 73*
